Compound activity (PubChem)
Only some compounds are listed: those with a hit (about 4.3% of all), similar ones and a draw of the others.
OX1R antag-1 – blocks the human orexin 1 receptor. O43613. OX1R-expressing cells, FRET antagonist read-out. 1.8% of 330,000 active. inhibition, % at 6.6 µM; in the data active means inhibition mostly above about 38%, no sharp cut-off; inactive means mostly below about 40%;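 further: 0% = agonist challenge alone and 100% = reference antagonist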
Target sequence (O43613 whole entry, looked up): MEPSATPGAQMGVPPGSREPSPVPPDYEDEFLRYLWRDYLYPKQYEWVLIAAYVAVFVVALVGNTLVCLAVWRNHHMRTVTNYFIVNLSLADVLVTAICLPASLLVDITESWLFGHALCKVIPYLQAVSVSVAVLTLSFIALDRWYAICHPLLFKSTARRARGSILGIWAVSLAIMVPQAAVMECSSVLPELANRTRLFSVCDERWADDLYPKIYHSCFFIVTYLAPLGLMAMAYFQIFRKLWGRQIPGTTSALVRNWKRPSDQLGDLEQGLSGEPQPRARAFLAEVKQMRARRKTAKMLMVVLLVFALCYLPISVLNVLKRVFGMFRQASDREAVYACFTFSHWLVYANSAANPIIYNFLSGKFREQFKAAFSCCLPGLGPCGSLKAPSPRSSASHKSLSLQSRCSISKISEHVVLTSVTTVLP
GalR3 antag – antagonists of human GalR3 | HEK293 GalR3-CNG cAMP membrane potential fluorescence; galR3 body fused to GalR1 C-terminus | AID 651719 | inhibition, % at 3 µM | 0.44% of 360,000 active | O60755;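 active means inhibition above the screen-wide average plus 3 SD, cut at about 13% in these data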;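 further: forskolin and galanin both at EC90 stimulate the cells; cAMP rise reported by CNG channel membrane potential dye signal; 0% = forskolin plus galanin with DMSO and 100% = forskolin alone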
TAAR1 antag – human TAAR1 antagonism; Q96RJ0; CHO RD-HGA16 TAAR1, Fluo-8 calcium fluorescence, antagonist; inhibition, % at 3 µM; 1.5% of 360,000 active;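 active means inhibition above a per-plate cutoff, the mean inhibition of test compounds on that plate plus 3 SD, cut at about 49% in these data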;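 further: 0% = DMSO plus EC80 beta-PEA response and 100% = DMSO alone without agonist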
Target sequence (Q96RJ0 whole entry, looked up): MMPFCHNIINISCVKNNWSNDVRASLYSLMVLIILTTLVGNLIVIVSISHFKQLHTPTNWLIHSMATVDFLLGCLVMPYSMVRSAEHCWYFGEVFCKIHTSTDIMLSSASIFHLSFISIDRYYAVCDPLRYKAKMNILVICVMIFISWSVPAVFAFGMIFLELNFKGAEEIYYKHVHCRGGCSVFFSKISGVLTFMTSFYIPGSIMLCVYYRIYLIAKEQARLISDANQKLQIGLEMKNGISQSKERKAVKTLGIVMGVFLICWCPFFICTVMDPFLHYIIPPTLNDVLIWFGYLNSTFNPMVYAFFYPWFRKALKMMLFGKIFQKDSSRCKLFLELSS
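test system = CHO RD-HGA16 cells bearing hTAAR1 | replication = singlicate | controls = DMSO-only wells and EC80 β-PEA-stimulated wells | reagent = EC80 β-phenethylamine stimulus | read-out basis = percent inhibition of PEA-evoked calcium signal, max/basal emission ratio | schedule = seeding 17-24 h prior, 75-min 37 °C, 30-min RT dye loading | signal = kinetic Fluo-8 calcium fluorescence measurement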
TAAR1 agonist – agonists of human TAAR1. Q96RJ0. CHO RD-HGA16 TAAR1, Fluo-8 calcium fluorescence; vehicle wells 0%, saturating PEA agonist 100%. activation, % at 3 µM. 0.99% of 360,000 active. AID 624467;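 active means activation above the mean activation of all test compounds in the run plus 3 SD, cut at about 38% in these data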
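Assay system: CHO-derived RD-HGA16 cells with stable Gα16 and human TAAR1; timing: 17-24 h seeding, 75 min 37 °C dye, 30 min RT; read-out: % activation from peak over basal fluorescence ratio, DMSO-to-PEA scaled; measured by: kinetic Fluo-8 calcium fluorescence; benchmarks: low control DMSO, high control PEA (EC100); doses: 3 µM single concentration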
CHO parental Ca – signal in parental CHO cells, OX1R antagonist counter-screen; parental CHO-K1, ATP-induced calcium, Fluo-8 fluorescence; inhibition, % at 5.6 µM; 0.63% of 330,000 active; AID 463079;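 active means inhibition above that plate's mean sample inhibition plus 3 SD, cut at about 26% in these data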;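 further: 0% = ATP-challenged DMSO wells and 100% = DMSO wells without ATP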
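Material – parental CHO cells · Reagent – ATP stimulus · Compound – single nominal dose of 5.6 µM per compound · Detection – Fluo-8 fluorescence · Read-out basis – percent inhibition of calcium signal · Controls – ATP-challenged DMSO wells low, unchallenged DMSO wells high · Repeats – no replicates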
OX1R antag-2 – blocks the human orexin 1 receptor; inhibition, % at 5 µM; CHO/OX1R cells, Fluo-8 calcium fluorescence, orexin A; AID 434989; 0.43% of 330,000 active; O43613;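 active means inhibition above its plate's threshold, mean inhibition of all tested compounds on the plate plus 3 SD, cut at about 37% in these data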;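 further: 0% = orexin A challenge wells and 100% = SB-334867-A antagonist wells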
OX1R HTRF confirm – OX1R (human) antagonism, HTRF confirmed. shares compounds with OX1R antag-1. OX1R-expressing cells, HTRF antagonist assay. inhibition, % at 6.6 µM. 49% of 1,800 active; in the data active means inhibition above about 55%;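 further: CHO cells expressing OX1R stimulated with orexin A at about EC80; 0% = agonist challenge alone and 100% = reference antagonist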
CHO-K1 HTRF – signal in parental CHO-K1 cells, OX1R antagonist counter-screen | shares compounds with OX1R antag-1 | HTRF counterscreen | 48% of 1,800 active | inhibition, % at 6.6 µM | AID 493232; in the data active means inhibition above about 17%;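 further: 0% = agonist challenge with vehicle and 100% = vehicle alone without agonist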
Numbers without * were called inactive; x = not tested or not shown.

SMILES	OX1R antag-1	GalR3 antag	TAAR1 antag	TAAR1 agonist	CHO parental Ca	OX1R antag-2	OX1R HTRF confirm	CHO-K1 HTRF
CCOc1ccc(NC(=O)c2cccc(S(=O)(=O)NCc3cccnc3)c2)cc1	x	-6.3	-6.4	3.5	x	x	x	x
CC(C)C[C@H](NC(=O)c1nccs1)C(=O)N1CCC[C@H]1C(=O)NCc1ccccc1	x	0.2	4.1	2.8	x	x	x	x
COc1ccccc1NC(=O)COC(=O)c1ccc([N+](=O)[O-])s1	90.7*	13.1*	-22.6	0.7	-13.5	-13.1	37.1	48.4*
CC(=O)c1cccc(NC(=O)CCS(=O)(=O)c2cccc3nsnc23)c1	88.9*	-3.6	-10.6	12.4	-25.1	-30.0	32.7	24.9*
CC(NC(=O)C1CCCN1S(=O)(=O)c1cccc2nsnc12)c1ccccc1 (stereo not drawn)	39.6	x	x	x	-12.3	-3.5	x	x
CC(C)c1cc(C(C)C)c(S(=O)(=O)NC(c2ccccn2)C23CC2C3)c(C(C)C)c1 (stereo not drawn)	x	1.4	-27.7	-1.5	x	x	x	x
CCCOc1cccc(NC(=O)c2cc(C)oc2C)c1	77.7*	-1.1	-4.7	-1.4	-34.6	-47.5	19.9	13.2
O=C(N/N=C/c1ccccc1[N+](=O)[O-])C(=O)N1CCCC1	92.2*	-1.1	-8.8	3.9	1.0	-14.8	22.1	26.4*
O=c1sc(Nc2ccccc2)nc2ccsc12	84.7*	-3.7	5.7	2.8	-14.9	14.8	92.0*	8.9
COC(=O)Cn1c(=N)n(CCN2CCCCC2)c2ccccc21	96.0*	-1.6	-1.6	14.1	-4.0	-7.4	13.6	-11.7
COc1ccc2nc3sc(C(=O)N4CCN(C)CC4)cc3cc2c1	110.3*	-2.5	8.6	8.0	-4.3	10.4	34.9	26.8*
Cc1cc(O)ccc1NC(=O)CCN1C(=O)c2ccc([N+](=O)[O-])cc2C1=O	150.7*	-2.1	-8.0	0.2	6.2	5.8	68.8*	74.2*
O=C(O)c1cc2nccc(-c3ccco3)n2n1	63.8	-6.5	-3.8	17.8	0.8	1.7	x	x
O=C(NCCc1ccccc1)C1(c2ccccc2)CCCC1	9.2	-11.5	-5.2	22.6	-25.5	-15.1	x	x
Cn1cccc1C(=O)NNC(=O)COc1ccccc1F	11.7	-4.8	-3.9	1.5	-2.6	-0.1	x	x
O=C1c2ccccc2C(=O)c2[nH]c(=O)[nH]c21	82.3*	-10.6	-4.6	2.8	-7.4	-14.1	70.6*	108.6*
Cc1cccc(NC(=O)C2CCCN(S(=O)(=O)c3cccc4nsnc34)C2)n1 (stereo not drawn)	84.2*	-0.2	8.8	3.2	-26.8	-20.6	35.2	17.8*
O=C1C=C(N2CCCCC2)c2ccccc2C1=O	84.0*	-2.5	7.5	2.2	-8.9	-18.8	65.7*	110.2*
CCCCCCSc1cc(-c2nc3cc(C)ccn3c2NCCCC)ccc1OC	19.2	-7.1	16.3	1.7	-5.8	-31.8	x	x
CCOC(=O)c1ccc(Nc2cc(C)nc(-c3ccccc3)n2)cc1	82.9*	-9.3	40.0	0.0	8.2	26.2	29.3	15.5
COc1cc2c(cc1OC)-c1cc3ccc4c(c3c[n+]1CC2)OCO4	79.2*	-5.0	9.6	7.3	-5.8	-0.1	54.5	74.8*
CCOc1ccccc1N(CC(=O)NCCSc1ccccn1)S(=O)(=O)c1ccccc1	79.9*	-11.9	47.3	8.2	-37.1	15.7	77.3*	8.0
COC(=O)C1=C(C)N(Cc2ccc(Cl)cc2)C(=S)NC1c1cccc(Br)c1 (stereo not drawn)	x	-7.9	18.1	0.2	x	x	x	x
O=C(Nc1cccc(-c2nnc(-c3ccccc3)o2)c1)c1ccc(Br)o1	87.0*	-8.6	18.1	6.0	-11.1	31.3	51.6	10.3
COc1ccc(CCC(=O)N2c3ccccc3N=C(c3ccc4c(c3)OCO4)C2C(=O)NCc2ccccc2)cc1 (stereo not drawn)	x	-3.9	-36.7	0.5	x	x	x	x
SMILES	OX1R antag-1	GalR3 antag	TAAR1 antag	TAAR1 agonist	CHO parental Ca	OX1R antag-2	OX1R HTRF confirm	CHO-K1 HTRF
CC1(C(=O)Nc2ccc3[nH]ncc3c2)CCN1C(=O)C1(c2ccccc2)CC1 (stereo not drawn)	x	-3.5	11.0	1.1	x	x	x	x
Cn1c(N)c(C(=O)COC(=O)c2ccc(F)cc2Cl)c(=O)n(C)c1=O	-1.1	-1.6	6.8	27.6	-4.1	-23.0	x	x
COc1ccccc1C(=O)NNC(=O)c1cccc(C)c1	-1.4	-9.9	1.0	4.8	-9.4	-14.4	x	x
Cn1c(=O)c2nc3ccccc3nc2n(C)c1=O	159.7*	9.0	-25.9	-0.1	7.0	13.4	92.3*	95.3*
CCCCC(=O)Nc1ccc2c(c1)nc(CCN1CCN(c3ccccn3)CC1)n2C	11.3	-10.5	-17.2	-0.9	-11.0	-23.3	x	x
Cn1c2ccccc2c2cc(/C=N/NC(=O)c3ccc(N)cc3)ccc21	88.4*	-0.4	10.1	4.7	-29.7	23.2	87.9*	7.5
Cc1ccc(C)c(NC(=O)Cn2ccn(-c3ccc4c(c3)OCO4)c(=O)c2=O)c1	14.3	-3.8	-8.6	2.7	-14.4	-3.5	x	x
COc1cc2c(cc1OC)-c1c(OC)c(OC)cc3ccnc(c13)C2=O	79.6*	1.2	-7.1	13.8	-6.8	-10.9	46.5	26.0*
N#C/C(=C/c1ccc(Br)o1)C(N)=O	78.6*	-3.0	-0.6	10.8	-11.8	-11.4	43.6	11.8
CC(=O)c1c(C)[nH]c(C(=O)CN2C(=O)NC(C)(c3ccc4c(c3)OCO4)C2=O)c1C (stereo not drawn)	26.2	-4.4	3.1	16.6	-21.0	-9.7	x	x
Cc1ccc(C2(C)NC(=O)N(CC(=O)N3CCc4ccccc43)C2=O)cc1 (stereo not drawn)	3.8	-3.9	-9.7	33.6	-16.1	6.0	x	x
COC(=O)[C@]12C[C@H](CC(=O)NCc3ccccc3)C(=O)N(CCC3=CCCCC3)C1=C[C@H](COCc1ccccc1)O[C@@H]2C	x	-10.7	-10.6	0.3	x	x	x	x
COc1ccc(N2CCN(C(=O)Cn3cncn3)CC2)cc1	-4.2	0.0	-22.0	1.2	-3.3	-5.0	x	x
COc1ccc(NC(=O)CCC(=O)N/N=C/c2ccc([N+](=O)[O-])s2)cc1	80.6*	-9.4	18.3	9.5	-3.4	-4.9	46.9	44.8*
Cc1ccc(C(=O)Nn2cnnc2)cc1S(=O)(=O)N1CCOCC1	86.5*	-4.8	-29.1	0.0	-2.0	-4.9	13.1	-7.0
CC(NC(=O)COC(=O)c1ccc([N+](=O)[O-])s1)c1ccccc1 (stereo not drawn)	81.3*	-11.0	0.3	-1.4	-9.5	-10.4	24.2	17.4*
